The results in this text go back to ChEMBL document CHEMBL1130129, “Immunologically specific activation of a cephalosporin derivative of mitomycin C by monoclonal antibody beta-lactamase conjugates” (J Med Chem, 1997).

Test [1] in a line: Ratio of kinetic constants for hydrolysis by beta-lactamase from Enterobacter cloacae P99 (kcat/Km). The arrangement: unit not given here. The method in brief:
(§1)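 Purified E. cloacae β-lactamase (0.1 µg/mL) added to prodrug in PBS pH 7.2 containing 12.5 µg/mL bovine serum albumin, 23 °C; β-lactam hydrolysis followed by loss of absorbance at 260 nm. Initial velocities taken from linear portions of absorbance-time plots and used to derive kinetic constants.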

Test [2] concerns the target Beta-lactamase (Enterobacter cloacae) (UniProt P05364). Description: Determination of kinetic constant (Kcat) for hydrolysis by beta-lactamase from Enterobacter cloacae P99. The method in brief: as §1

Beta-lactamase (Enterobacter cloacae), sequence (P05364 21-381 limits assumed): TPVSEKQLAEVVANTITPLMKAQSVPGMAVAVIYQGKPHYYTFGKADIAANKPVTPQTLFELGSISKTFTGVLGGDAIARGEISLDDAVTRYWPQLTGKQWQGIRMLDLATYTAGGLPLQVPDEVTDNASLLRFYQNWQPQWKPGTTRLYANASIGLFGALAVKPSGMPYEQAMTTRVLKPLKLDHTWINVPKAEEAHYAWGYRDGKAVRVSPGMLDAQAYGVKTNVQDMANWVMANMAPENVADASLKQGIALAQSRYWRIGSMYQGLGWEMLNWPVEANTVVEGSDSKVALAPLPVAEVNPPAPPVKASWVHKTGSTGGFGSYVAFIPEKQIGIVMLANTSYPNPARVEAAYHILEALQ

On to `COc1cccc2c1C(=O)c1c(O)c3c(c(O)c1C2=O)C[C@@](O)(C(=O)CO)C[C@@H]3OC1CC(NC(=O)OCC2=C(C(=O)O)N3C(=O)[C@@H](NC(=O)CCCC(=O)O)[C@H]3SC2)C(O)C(C)O1` (some centres undefined), for which, in test [1], the Ratio stood at 2.5.
In test [2], `CO[C@@]12[C@H](COC(N)=O)C3=C(C(=O)C(C)=C(NCC4=C(C(=O)O)N5C(=O)[C@@H](NC(=O)CCCC(=O)O)[C@H]5SC4)C3=O)N1C[C@@H]1N[C@@H]12` displayed a k cat of 248 s⁻¹. Moreover, the Ratio in test [1] was 2.1.
Consider `O=C(Cc1ccccc1)N[C@@H]1C(=O)N2C(C(=O)O)=C(COC(=O)Nc3ccc(N(CCCl)CCCl)cc3)CS[C@H]12`, for which the k cat in test [2] was 119 s⁻¹. Moreover, the Ratio in test [1] amounted to 17.
In test [2], `O=C(O)CCCC(=O)N[C@@H]1C(=O)N2C(C(=O)O)=C(COC(=O)Nc3ccc(N(CCCl)CCCl)cc3)CS[C@H]12` showed a k cat of 337 s⁻¹. Moreover, the Ratio in test [1] amounted to 7.8.
With `CO[C@@]12[C@H](COC(N)=O)C3=C(C(=O)C(C)=C(NCC4=C(C(=O)O)N5C(=O)[C@@H](NC(=O)Cc6ccccc6)[C@H]5SC4)C3=O)N1C[C@@H]1N[C@@H]12`, the k cat in test [2] came out at 476 s⁻¹. Also, the Ratio in test [1] was found to be 9.7.
